This is an account of results in ChEMBL document CHEMBL2169800 (J Med Chem, 2012).

Activity calls are given as the source filed them. The rule behind the calls is not given here.

Assay [1] concerns the target T1, Prostaglandin G/H synthase 2 (Ovis aries, UniProt P79208).
T1 sequence (P79208 whole entry): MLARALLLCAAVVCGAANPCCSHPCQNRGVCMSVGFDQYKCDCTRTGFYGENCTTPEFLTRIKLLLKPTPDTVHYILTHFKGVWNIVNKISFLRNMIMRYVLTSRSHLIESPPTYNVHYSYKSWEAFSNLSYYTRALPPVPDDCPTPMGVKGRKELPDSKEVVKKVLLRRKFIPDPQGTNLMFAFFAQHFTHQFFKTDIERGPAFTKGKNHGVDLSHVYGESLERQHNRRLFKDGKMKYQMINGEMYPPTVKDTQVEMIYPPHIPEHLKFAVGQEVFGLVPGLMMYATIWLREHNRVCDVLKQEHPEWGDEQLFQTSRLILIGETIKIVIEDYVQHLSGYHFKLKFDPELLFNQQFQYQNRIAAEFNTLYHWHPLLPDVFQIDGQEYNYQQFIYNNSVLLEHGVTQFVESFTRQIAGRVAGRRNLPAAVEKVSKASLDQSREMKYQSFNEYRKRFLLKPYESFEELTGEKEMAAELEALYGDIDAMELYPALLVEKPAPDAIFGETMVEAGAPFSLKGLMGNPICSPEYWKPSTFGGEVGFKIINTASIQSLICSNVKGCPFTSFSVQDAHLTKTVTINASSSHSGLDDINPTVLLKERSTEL
The experiment in a line: Inhibition of sheep COX2 pre-incubated for 5 mins before […] substrate addition by peroxidase activity detection based oxygen electrode assay.

For assay [2], the target named is T2, Fatty-acid amide hydrolase 1 (Rattus norvegicus, UniProt P97612).
T2 sequence (P97612 whole entry): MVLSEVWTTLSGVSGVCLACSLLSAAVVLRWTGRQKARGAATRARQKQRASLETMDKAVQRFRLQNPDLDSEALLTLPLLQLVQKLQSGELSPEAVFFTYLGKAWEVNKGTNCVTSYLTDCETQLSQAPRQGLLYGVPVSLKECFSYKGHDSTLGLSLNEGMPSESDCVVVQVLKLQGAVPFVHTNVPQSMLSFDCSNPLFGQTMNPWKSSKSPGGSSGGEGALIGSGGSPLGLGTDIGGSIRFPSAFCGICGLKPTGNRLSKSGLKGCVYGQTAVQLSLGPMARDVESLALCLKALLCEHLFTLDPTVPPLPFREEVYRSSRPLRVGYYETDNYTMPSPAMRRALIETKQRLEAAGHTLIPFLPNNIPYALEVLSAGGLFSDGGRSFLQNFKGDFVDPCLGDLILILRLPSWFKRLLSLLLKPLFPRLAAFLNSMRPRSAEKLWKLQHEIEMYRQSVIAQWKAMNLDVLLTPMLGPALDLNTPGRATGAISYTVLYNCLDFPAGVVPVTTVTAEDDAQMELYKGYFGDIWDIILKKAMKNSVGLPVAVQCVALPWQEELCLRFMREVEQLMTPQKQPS
The experiment in a line: Inhibition of FAAH in Sprague-Dawley rat cerebellum membranes pre-incubated for 10 mins before addition of [3H]AEA substrate in presence of ethyl alcohol by liquid scintillation counting. It is filed as cell membranes, Membrane.

Assay [3] addresses T3, Prostaglandin G/H synthase 1 (Ovis aries, UniProt P05979).
T3 sequence (P05979 whole entry): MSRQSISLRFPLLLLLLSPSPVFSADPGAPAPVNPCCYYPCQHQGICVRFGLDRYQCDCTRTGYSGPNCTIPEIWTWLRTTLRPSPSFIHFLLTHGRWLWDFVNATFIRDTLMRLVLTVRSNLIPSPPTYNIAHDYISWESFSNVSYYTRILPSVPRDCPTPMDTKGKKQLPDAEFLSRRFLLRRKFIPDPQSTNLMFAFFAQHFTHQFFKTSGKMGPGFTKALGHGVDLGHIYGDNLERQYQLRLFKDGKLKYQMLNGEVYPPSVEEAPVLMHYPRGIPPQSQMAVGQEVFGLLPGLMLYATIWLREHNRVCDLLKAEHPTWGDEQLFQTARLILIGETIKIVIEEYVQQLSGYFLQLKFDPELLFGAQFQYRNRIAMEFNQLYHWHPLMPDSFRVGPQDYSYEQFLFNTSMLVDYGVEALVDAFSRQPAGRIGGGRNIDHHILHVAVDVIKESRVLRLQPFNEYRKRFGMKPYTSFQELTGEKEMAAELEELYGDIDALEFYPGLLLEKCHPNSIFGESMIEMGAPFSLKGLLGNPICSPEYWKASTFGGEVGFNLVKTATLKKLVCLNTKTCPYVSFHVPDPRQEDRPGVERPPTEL
The experiment in a line: Inhibition of ovine COX1 pre-incubated for 10 mins before arachidonic acid substrate addition by enzyme immunoassay. In short, it runs like this:
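Ovine COX-1 pre-incubated with inhibitor for 10 min at 37 °C, then 5 μM arachidonic acid for 2 min at 37 °C. Stopped with HCl; PGH2 reduced to PGF2α with SnCl2 and measured by competitive EIA (PG antibody, PG-acetylcholinesterase conjugate), absorbance at 412 nm.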

The target of assay [4] is T4, Prostaglandin G/H synthase 2 (Homo sapiens) (UniProt P35354).
T4 sequence (whole entry): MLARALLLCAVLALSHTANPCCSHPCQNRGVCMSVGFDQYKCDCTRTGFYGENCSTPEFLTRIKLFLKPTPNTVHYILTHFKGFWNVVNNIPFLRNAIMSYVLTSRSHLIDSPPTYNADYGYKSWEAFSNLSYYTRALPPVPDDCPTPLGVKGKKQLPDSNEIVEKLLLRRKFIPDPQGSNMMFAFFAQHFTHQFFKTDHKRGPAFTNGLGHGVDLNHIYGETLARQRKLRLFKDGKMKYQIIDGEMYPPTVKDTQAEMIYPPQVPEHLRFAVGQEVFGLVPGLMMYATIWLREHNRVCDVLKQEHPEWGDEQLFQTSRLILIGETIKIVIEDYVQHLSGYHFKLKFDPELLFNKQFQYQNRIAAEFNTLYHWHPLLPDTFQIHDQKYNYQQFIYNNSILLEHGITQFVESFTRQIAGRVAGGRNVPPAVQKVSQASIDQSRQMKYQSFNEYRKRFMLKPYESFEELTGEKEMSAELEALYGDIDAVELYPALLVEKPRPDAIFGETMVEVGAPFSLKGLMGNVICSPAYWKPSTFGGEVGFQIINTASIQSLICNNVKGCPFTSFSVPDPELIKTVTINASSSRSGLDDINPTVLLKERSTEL
Description: Inhibition of human COX2 at 30 uM pre-incubated for 10 mins before substrate addition by enzyme immunoassay. In short, it runs like this: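 Human COX-2 pre-incubated with inhibitor 10 min at 37 °C, then 5 μM arachidonic acid for 2 min at 37 °C. Reaction stopped with HCl, PGH2 reduced to PGF2α by SnCl2, and PGF2α quantified by competitive EIA with PG-acetylcholinesterase conjugate, absorbance 412 nm. Single test concentration 30 μM.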

For assay [5], the target named is T3, Prostaglandin G/H synthase 1. The experiment in a line: Inhibition of sheep COX1 pre-incubated for 5 mins before arachidonic acid substrate addition in presence of ethanol by peroxidase activity detection based oxygen electrode assay.
Assay [6] has the same target. Description: Inhibition of sheep COX1 pre-incubated for 5 mins before arachidonic acid substrate addition in presence of DMSO by peroxidase activity detection based oxygen electrode assay.
In assay [7] the target is T2, Fatty-acid amide hydrolase 1. Description: Inhibition of FAAH in rat brain homogenates pre-incubated for 10 mins before addition of [3H]anandamide and [3H]AEA substrates for 30 mins by liquid scintillation counting. Type of assay: tissue-based. The following applies: read-out: IC50. In short, it runs like this: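 Rat whole-brain homogenate (50 ug protein/sample) in 50 mM TRIS pH 7.4, 0.05 % fatty acid free BSA; inhibitor pre-incubated 10 min, then 1 uM unlabelled AEA plus 0.6 nM [3H]-AEA added for 30 min at 37°C. Stopped with cold 1:1 CHCl3/MeOH; aqueous phase counted.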

The target in assay [8] is T5, Prostaglandin G/H synthase 2 (Homo sapiens, UniProt P35354).
T5 sequence (P35354 whole entry): T4 sequence (whole entry)
Description: Inhibition of human COX2 pre-incubated for 10 mins before substrate addition by enzyme immunoassay.

For assay [9], the target named is T6, Fatty-acid amide hydrolase 1 (Rattus norvegicus) (UniProt P97612).
T6 sequence (whole entry): T2 sequence (P97612 whole entry)
The experiment in a line: Potency index, ratio of IC50 for carprofen to IC50 for compound against FAAH in rat brain homogenates pre-incubated for 10 mins before addition of [3H]anandamide and [3H]AEA substrates for 30 mins by liquid scintillation counting. Type of assay: tissue-based.

The target of assay [10] is T6, Fatty-acid amide hydrolase 1 (Rattus norvegicus). The following applies: Brain, 30 uM.

As for `Cc1cccnc1NC(=O)C(C)c1ccc(CC(C)C)cc1` (stereo unspecified), the 50% inhibitory concentration (IC50) was 20 µM in [1]; 500 nM in [2]; 170 µM in assay [3]; 240 µM in assay [5]; 60 µM in assay [6]; 66 µM in assay [7]. In [4], this compound returned an inhibition of 30%.

In the case of `CC(C(=O)Nc1ccccc1)c1ccc2c(c1)[nH]c1ccc(Cl)cc12` (racemic), the 50% inhibitory concentration (IC50) is greater than 100 µM in assay [3], greater than 100 µM in assay [8] and 2.9 µM in [7]. The Ratio IC50 in assay [9] came out at 26.

As to `C[C@@H](C(=O)O)c1ccc2c3cc(Cl)ccc3n(C(=O)c3ccc(Cl)cc3)c2c1`, the results for the IC50 in assay [3], in assay [8] and in [7] were greater than 100 µM, greater than 100 µM and 14.9 µM, respectively.

As for `CC(C(=O)O)c1ccc2c(c1)[nH]c1ccccc12` (racemic), the 50% inhibitory concentration (IC50) in assay [3] is greater than 100 µM; in [8] it was greater than 100 µM; in assay [7], 4.6 µM.

Consider `COc1ccccc1Cn1c2ccc(Cl)cc2c2ccc(C(C)C(=O)O)cc21` (racemic), for which the inhibition entry in [10] was “inactive”. The half-inhibitory concentration (IC50) in assay [3], in assay [8] and in [7] was greater than 100 µM throughout.
